Source: paper PMC9076653 (RSC Advances, 2019)
“And” between values parts separate entries of the source, which are not always exact repeats. Equal entries are not always repeated.

Legend:
[1] = test system: MDA-MB-231; assay: MTT cell growth inhibition assay, MDA-MB-231; assay type: cell-based; settings: Homo sapiens, MDA-MB-231, 72 h, read-out: IC50 MDA-MB-231
Outline: (§1)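 MTT assay. Seeding per well was 3 × 10^3 for cancer cells, 4 × 10^3 for HUVEC and 8 × 10^3 for HL7702. Test compound was added after adherence and incubated 72 h. MTT (5 mg mL−1 stock) was added for a further 4 h at 37 °C, formazan was dissolved in DMSO, and absorbance was read at 570 nm. Inhibition was calculated relative to controls, and IC50 is the concentration giving 50% growth inhibition.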

[2] = test system: HUVEC; assay: MTT cell growth inhibition assay, HUVEC; assay type: cell-based; settings: Homo sapiens, 72 h, read-out: IC50 HUVEC
Outline: as §1

[3] = test system: Hsp90 client proteins (Her2, AKT, CDK4) and Hsp70 in MDA-MB 231 cells; assay: Western blot assay of Hsp90 inhibition in cellular system; assay type: cell-based, human; settings: 0.5 μM
Outline: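 MDA-MB 231 cells were treated with or without test compound over different time courses. Cells were lysed in ice-cold Tris-HCl (pH 7.4) buffer with Triton, EDTA/EGTA, phosphatase and protease inhibitors, then boiled 10 min in SDS loading buffer. Proteins were separated by 8–12% SDS-PAGE and transferred to PVDF. Membranes were blocked in 5% BSA in PBS-Tween for 1 h, incubated with primary antibodies overnight at 4 °C, and detected with peroxidase-conjugated anti-rabbit or anti-mouse secondary antibodies and ECL.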

[4] = test system: SW480; assay: MTT cell growth inhibition assay, SW480; assay type: cell-based; settings: Homo sapiens, SW480, 72 h, read-out: IC50 SW480
Outline: as §1

[5] = test system: HL7702; assay: MTT cell growth inhibition assay, HL7702; assay type: cell-based; settings: Homo sapiens, L02, 72 h, read-out: IC50 HL7702
Outline: as §1

[6] = test system: HeLa; assay: MTT cell growth inhibition assay, HeLa; assay type: cell-based; settings: Homo sapiens, 72 h, read-out: IC50 HeLa
Outline: as §1

[7] = test system: A431; assay: MTT cell growth inhibition assay, A431; assay type: cell-based; settings: Homo sapiens, A-431, 72 h, read-out: IC50 A431
Outline: as §1

[8] = test system: A549; assay: MTT cell growth inhibition assay, A549; assay type: cell-based; settings: Homo sapiens, A549, 72 h, read-out: IC50 A549
Outline: as §1

[9] = test system: BGC-823; assay: MTT cell growth inhibition assay, BGC-823; assay type: cell-based; settings: Homo sapiens, BGC-823, 72 h, read-out: IC50 BGC-823
Outline: as §1

[10] = In vivo hepatotoxicity assay; set-up: species or system Kunming mice; settings: mice
Outline: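 Female Kunming mice (4–6 weeks) were randomised into three groups of three: vehicle control, or test compound or parent ansamycin at 10 mg kg−1. They were injected once daily for three consecutive days. Serum AST and ALT were then measured with spectrophotometric kits and reported in U L−1.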

[11] = test system: HepG2; assay: MTT cell growth inhibition assay, HepG2; assay type: cell-based; settings: Homo sapiens, HepG2, 72 h, read-out: IC50 HepG2
Outline: as §1

[12] = test system: MDA-MB-231 xenograft; assay: In vivo antitumor assay, MDA-MB-231 xenograft model; set-up: species or system nude mice; settings: 10 mg kg^−1 via caudal vein every three days, 15 days
Outline: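 Female athymic nude mice (6–7 weeks) first received 5 × 10^6 logarithmic-phase MDA-MB-231 cells s.c. in physiological saline. After two weeks, tumour fragments were implanted into the right flank. At a mean tumour volume of 100 mm3, mice were randomised (6 per group) and dosed 10 mg kg−1 via the tail vein every three days for 15 days. Vehicle was 5% glucose with 1% DMSO and 2% lecithin; a reference Hsp90 inhibitor served as positive control. Calipers were used every three days, with V = length × width²/2. TGI came from final tumour weights, and T/C from mean RTV (Vt/V0). Student's two-tailed t test was used, P < 0.05.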

[13] = 10 mg kg^−1, injected once a day for three days, blood serum

| IC50 [1] | IC50 [4] | IC50 [6] | IC50 [7] | IC50 [8] | IC50 [9] | IC50 [11] | SMILES | IC50 [2] | levels of Hsp70 [3] | IC50 [5] | ALT [10, 13] | AST [10, 13] | AST and ALT levels versus vehicle control group ([10]; 10 mg kg^−1, three days) | T/C ([12]; relative tumor volume) | TGI ([12]; tumor weight) |
| --- | --- | --- | --- | --- | --- | --- | --- | --- | --- | --- | --- | --- | --- | --- | --- |
| 0.059 ± 0.013 µM | 0.298 ± 0.034 µM | 0.731 ± 0.053 µM | 0.045 ± 0.006 µM | 0.091 ± 0.007 µM | 0.04 ± 0.008 µM | 0.045 ± 0.007 µM | COC1=C2C[C@@H](C)C[C@H](OC)[C@H](O)[C@@H](C)/C=C(\C)[C@H](OC(N)=O)[C@@H](OC)/C=C\C=C(/C)C(=O)NC(=CC1=O)C2=O [GA, Geldanamycin] | 0.018 ± 0.003 µM | markedly increased | 0.133 ± 0.02 µM | 273.0 ± 25.3 U L^−1 | 317.2 ± 39.1 U L^−1 | significantly higher | – | – |
| 0.324 ± 0.076 µM | 0.614 ± 0.085 µM | 0.112 ± 0.018 µM | 0.072 ± 0.004 µM | 0.087 ± 0.006 µM | 0.725 ± 0.099 µM | 0.082 ± 0.016 µM | C=CCNC1=C2C[C@@H](C)C[C@H](OC)[C@H](O)[C@@H](C)/C=C(\C)[C@H](OC(N)=O)[C@@H](OC)/C=C\C=C(/C)C(=O)NC(=CC1=O)C2=O [Compound 17-AAG, 17-allylamino-17-demethoxygeldanamycin] | 0.271 ± 0.038 µM | markedly increased | 0.105 ± 0.007 µM | – | – | – | 41.9% and 41.9 ± 11.3% | 55.1% and 55.1 ± 5.5% |
